# Screening data deposited in PubChem BioAssay by Broad Institute.
# This is one part of a sample in which hits are shown more often than they occur.
# KDM4C inh: inhibitors of human demethylase GASC-1 KDM4C | Q9H3R0 | GST-KDM4C 2-372, H3K9me3 peptide, LANCE TR-FRET | inhibition, % at 12.5 µM | actives 0.15% (n = 96,000);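 active = mean replicate inhibition above about 25%, with at least 55% of replicates also reaching it, limit read from the data, passing the limit was not always enough; inconclusive = only one of those two conditions met; inactive = neither condition met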
# Target sequence (Q9H3R0 2-372 limits assumed): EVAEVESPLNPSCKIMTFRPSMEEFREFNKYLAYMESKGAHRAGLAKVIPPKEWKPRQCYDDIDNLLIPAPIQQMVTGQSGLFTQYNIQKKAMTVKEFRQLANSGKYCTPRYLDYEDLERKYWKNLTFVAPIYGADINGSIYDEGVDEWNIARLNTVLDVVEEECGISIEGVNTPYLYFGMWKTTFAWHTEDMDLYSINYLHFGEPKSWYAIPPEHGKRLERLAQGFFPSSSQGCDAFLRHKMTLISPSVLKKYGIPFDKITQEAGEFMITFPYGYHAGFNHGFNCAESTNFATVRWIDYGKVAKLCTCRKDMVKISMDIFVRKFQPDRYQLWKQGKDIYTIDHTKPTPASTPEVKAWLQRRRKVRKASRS
#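 Compound: one test concentration per compound; Material: GST-GASC-1 enzyme fragment 2-372; Amount: GASC-1 enzyme at 10 nM final in reaction; Also added: H3K9me3 peptide substrate, Fe(II), 2-oxoglutarate; Technique: LANCE TR-FRET; Times: 30 min demethylation and 1 h detection at room temperature.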
# IDH1 mut inh: inhibitors of human IDH1 R132H. O75874. IDH1 R132H reductase, diaphorase/resazurin fluorescence, 60 min. inhibition, % at 10 µM. actives 0.18% (n = 70,000). AID 624101; in the data active = inhibition above about 34%; inconclusive = no clear call, values can overlap the other calls; inactive = below about 11%;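 also: 0% = DMSO and 100% = no enzyme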
# Target sequence (O75874 whole entry R132H): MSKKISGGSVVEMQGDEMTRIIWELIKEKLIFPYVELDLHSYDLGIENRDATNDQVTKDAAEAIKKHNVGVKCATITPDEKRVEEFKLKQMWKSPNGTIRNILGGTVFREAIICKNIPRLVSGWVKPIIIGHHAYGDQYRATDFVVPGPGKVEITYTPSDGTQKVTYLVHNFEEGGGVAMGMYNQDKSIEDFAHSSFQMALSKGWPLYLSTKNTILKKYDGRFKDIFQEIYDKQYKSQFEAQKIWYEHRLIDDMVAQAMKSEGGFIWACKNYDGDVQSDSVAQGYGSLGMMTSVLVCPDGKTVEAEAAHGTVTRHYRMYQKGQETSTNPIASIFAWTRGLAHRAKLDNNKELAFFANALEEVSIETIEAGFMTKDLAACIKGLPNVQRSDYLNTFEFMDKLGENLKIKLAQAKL
# T cruzi growth-1: blocks T. cruzi growth in NIH3T3 culture; T. cruzi beta-gal in NIH3T3, GalScreen luminescence, 90 h; inhibition, % at 8.34 µM; actives 5.9% (n = 77,000);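 active = mean inhibition above about 93%, with at least 55% of replicates each passing it, limit read from the data, passing the limit was not always enough; inconclusive = only one of those two conditions holds; inactive = neither condition holds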
# T cruzi growth-2: blocks T. cruzi growth in NIH3T3 host cells; shares compounds with T cruzi growth-1; T. cruzi beta-gal in NIH3T3, GalScreen luminescence, 90 h; inhibition, % at 8.35 µM; actives 72% (n = 5,600); AID 651739;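 active = mean replicate inhibition above about 95% and at least 55% of replicates individually reaching it, limit read from the data; inconclusive = only one of the two criteria is met; inactive = neither criterion is met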
# T cruzi growth-3: blocks T. cruzi growth in NIH3T3 host cells; shares compounds with T cruzi growth-1; T. cruzi beta-gal in NIH3T3, GalScreen luminescence, 90 h; inhibition, % at 2.09 µM; actives 21% (n = 5,600);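 active = mean inhibition above about 95%, with at least 55% of replicates also reaching it, limit read from the data; inconclusive = meets just one of the two conditions; inactive = meets neither condition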;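 also: plate controls were neutral control median for no effect and positive control median for full effect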
# 3T3 cytotox: NIH/3T3 (mouse) viability loss | shares compounds with T cruzi growth-1 | NIH/3T3 viability, CellTiter-Glo ATP luminescence, 90 h | cytotoxicity (signal decrease), % at 8.35 µM | actives 14% (n = 5,600);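 active = mean signal decrease across replicates above about 35% based on untreated-well scatter, with enough replicates individually passing, limit read from the data; inconclusive = no rule stated though some were filed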;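 also: 0% = median of neutral control wells and 100% = median of positive control wells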
# NIH3T3 tox 2: cytotoxicity in mouse NIH/3T3 fibroblasts; shares compounds with T cruzi growth-1; NIH/3T3 viability, CellTiter-Glo ATP luminescence, 90 h; inhibition, % at 24.9 µM; actives 56% (n = 5,600); AID 651744;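 active = mean loss of cell viability signal at or above a set limit, and enough replicates individually reaching it; inconclusive = meets only the mean limit or only the replicate share; inactive = meets neither condition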;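 also: 0% = median of neutral control wells and 100% = median of positive control wells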
# Active calls of the source: *; ? = inconclusive; nt = not tested or not shown; ! = not confirmed by another sample.
SMILES,KDM4C inh,IDH1 mut inh,T cruzi growth-1,T cruzi growth-2,T cruzi growth-3,3T3 cytotox,NIH3T3 tox 2
CCn1c(SCC(=O)Nc2cc(C)c(C)cc2Br)nnc1-c1ccccc1F,nt,-0.3,nt,nt,nt,nt,nt
C[C@@H]1CN([C@@H](C)CO)C(=O)c2cccc(NC(=O)NC3CCCCC3)c2O[C@@H]1CN(C)Cc1ccc(Cl)c(Cl)c1,5.0,-0.9,39.8,nt,nt,nt,nt
Cc1cccc(S(=O)(=O)N(C)C[C@H]2OCc3ccccc3-c3c(n(C)c4ccccc34)C(=O)N([C@@H](C)CO)C[C@H]2C)c1,-0.1,0.3,98.7*,99.6*,108.5*,-4.8,17.8
CCOC(=O)C1=C(Cn2ccc(C(F)(F)F)n2)NC(=O)NC1c1cc(C)ccc1C (centres undefined),nt,0.1,nt,nt,nt,nt,nt
Cc1nc(-c2ccccc2)sc1C(=O)C1C(=O)C(=O)N(CCN2CCOCC2)C1c1cccs1 (centres undefined),nt,0.2,nt,nt,nt,nt,nt
CC(=O)CSc1nnc(-c2cccnc2)o1,nt,-0.7,nt,nt,nt,nt,nt
O=C(C[C@H]1CC[C@@H]2[C@H](COC[C@@H](O)CN2Cc2cc(F)ccc2F)O1)N[C@@H]1CCN(Cc2ccccc2)C1,-1.1,nt,79.5,nt,nt,nt,nt
O=C(c1ccc(F)cc1)N1CCCCN2[C@H](CO)[C@@H](c3ccc(-c4ccccc4)cc3)[C@@H]2C1,-1.9,nt,87.8,nt,nt,nt,nt
Cc1ccccc1S(=O)(=O)N1CCCCN2[C@H](CO)[C@H](c3ccc(-c4cccnc4)cc3)[C@H]2C1,0.7,nt,100.0*,107.6*,80.4,29.4,79.5*
COc1ccccc1-c1ccc([C@@H]2[C@@H](C#N)N(C(=O)C3CC3)[C@@H]2CO)cc1,1.4,nt,104.1*,37.1,-10.8,-8.1,12.0
CCOC(=O)c1c(NC(=O)C2CC(c3cccc(Br)c3)=NO2)sc(C)c1C (centres undefined),nt,-0.3,nt,nt,nt,nt,nt
CN1c2ccc(Br)cc2[C@H]2[C@H](CCN2C(=O)Nc2cc(F)ccc2F)[C@H]1CO,0.9,nt,?,104.5*,40.1,11.2,44.2*
Cc1ccc(S(=O)(=O)N2CC[C@@H]3[C@H](CO)Nc4ccc(C#Cc5cccc(F)c5)cc4[C@@H]32)cc1,-0.5,nt,70.7,nt,nt,nt,nt
C[C@@H]1CCCCO[C@@H](CN(C)Cc2ccccc2)[C@@H](C)CN([C@@H](C)CO)C(=O)c2cc(NS(=O)(=O)c3ccc(Cl)cc3)ccc2O1,-0.7,nt,?,95.2*,108.5*,5.5,104.1*
Cc1cccc(-c2ccc([C@H]3[C@@H](CO)N4CCCCN(C(=O)c5cccnc5)C[C@@H]34)cc2)c1,-0.3,nt,?,107.7*,41.8,35.8*,22.3
O=C(CSc1nnc(-c2ccccc2O)n1-c1ccccc1)Nc1ccc(N2CCOCC2)cc1,nt,1.0,nt,nt,nt,nt,nt
COc1ccc(-c2ccc3c(c2)O[C@H](CN(C)Cc2cccnc2)[C@H](C)CN([C@@H](C)CO)S3(=O)=O)cc1,0.0,-0.1,nt,nt,nt,nt,nt
C[C@H](CO)N1C[C@H](C)[C@@H](CN(C)CC2CCCC2)Oc2cc(C#CC3CC3)ccc2S1(=O)=O,-0.6,0.2,?,103.7*,94.5,7.2,105.0*
Cc1ccc(S(=O)(=O)N(C)C[C@H]2Oc3cc(C#CC4CCCC4)ccc3S(=O)(=O)N([C@H](C)CO)C[C@H]2C)cc1,9.5,0.1,125.8*,97.3*!,116.6*,20.8,37.9*!
COc1ccc(S(=O)(=O)N(C)C[C@@H]2Oc3cc(C#CC4CCCC4)ccc3S(=O)(=O)N([C@@H](C)CO)C[C@@H]2C)cc1,-1.9,nt,66.8,nt,nt,nt,nt
OC[C@H]1[C@H](c2ccc(-c3ccc(F)cc3)cc2)[C@H]2CN(Cc3cccnc3)CCCCN21,-0.6,nt,89.2,nt,nt,nt,nt
C[C@H](CO)N1C[C@H](C)[C@H](CN(C)Cc2ccc(C(=O)Nc3ccccc3N)cc2)Oc2c(NC(=O)c3cnccn3)cccc2C1=O,-0.5,-0.3,nt,nt,nt,nt,nt
Cc1cc(C)c(S(=O)(=O)N(C)CC(=O)N2CCC(C(N)=O)CC2)c(C)c1,nt,-0.1,nt,nt,nt,nt,nt
C[C@@H]1CN([C@H](C)CO)C(=O)c2ccccc2-c2ccccc2CO[C@@H]1CN(C)Cc1ccncc1,0.4,2.8,73.3,nt,nt,nt,nt
COc1ccccc1-c1cnc2c(c1)C(=O)N([C@H](C)CO)C[C@H](C)[C@H](CN(C)C(C)=O)O2,3.6,-12.3,?,35.1,2.2,18.7,-5.9
SMILES,KDM4C inh,IDH1 mut inh,T cruzi growth-1,T cruzi growth-2,T cruzi growth-3,3T3 cytotox,NIH3T3 tox 2
C[C@@H]1CN([C@H](C)CO)S(=O)(=O)c2ccc(-c3cccc(C#N)c3)cc2O[C@H]1CN(C)C(=O)c1ccc(F)cc1,1.7,-0.2,78.2,nt,nt,nt,nt
C[C@H]1CCCCO[C@H](CN(C)Cc2ccc(C(=O)O)cc2)[C@@H](C)CN([C@@H](C)CO)C(=O)c2cc(NC(=O)Nc3cccc4ccccc34)ccc2O1,0.8,-8.2,19.4,nt,nt,nt,nt
COc1ccc(-n2c(SCC(=O)Nc3ccccc3OC)nc3sc4c(c3c2=O)CCCC4)cc1,nt,0.3,nt,nt,nt,nt,nt
O=C(Nc1ccc2c(c1)OCCO2)C1CCCN(S(=O)(=O)c2ccc(F)cc2)C1 (centres undefined),nt,0.2,nt,nt,nt,nt,nt
C[C@H](CO)N1C[C@H](C)[C@H](CN(C)Cc2ccc(C(F)(F)F)cc2)Oc2c(NC(=O)Nc3ccc(C(F)(F)F)cc3)cccc2C1=O,-3.6,nt,100.9*,?,77.3,-3.8,75.4*
COc1ccccc1-c1ccc2c(c1)O[C@@H](CN(C)S(=O)(=O)c1ccccc1)[C@H](C)CN([C@H](C)CO)S2(=O)=O,nt,nt,?,104.9*,49.7,37.1*,39.3*
C/C=C/c1ccc2c(c1)O[C@@H](CN(C)C(=O)Nc1cccc(F)c1)[C@@H](C)CN([C@@H](C)CO)S2(=O)=O,-0.3,-4.0,-53.4,nt,nt,nt,nt
CC(C)c1ccc(S(=O)(=O)NCc2cccnc2)cc1,nt,0.1,nt,nt,nt,nt,nt
C[C@@H]1CCCCO[C@@H](CN(C)C(=O)C2CCCCC2)[C@@H](C)CN([C@H](C)CO)C(=O)c2cc(NC(=O)Nc3ccccc3)ccc2O1,0.0,0.8,67.2,nt,nt,nt,nt
Cc1cc(Br)ccc1NC(=O)CSc1ncn(-c2ccccc2)n1,nt,0.4,nt,nt,nt,nt,nt
CC(C)C#Cc1ccc2c(c1)O[C@@H](CN(C)CC1CCOCC1)[C@@H](C)CN([C@H](C)CO)S2(=O)=O,0.8,-0.5,54.2,nt,nt,nt,nt
COc1cccc(NC(=O)N2[C@@H](CO)[C@@H](c3ccccc3)[C@@H]2CNCC(C)C)c1,-1.5,nt,70.1,nt,nt,nt,nt
COc1ccc(NC(=O)Nc2ccc3c(c2)C(=O)N([C@@H](C)CO)C[C@@H](C)[C@H](CN(C)C(=O)C2CCCCC2)OCCCC[C@H](C)O3)cc1,0.3,0.6,65.3,nt,nt,nt,nt
Cc1ccc(NC(=O)COc2ccc(I)cc2)c(C(=O)O)c1,nt,-1.0,nt,nt,nt,nt,nt
COc1cccc(C#Cc2ccc([C@H]3[C@H](C#N)N(C(=O)C4CCC4)[C@H]3CO)cc2)c1,-1.6,nt,96.8*,95.5*,55.6,33.7,62.6*
COc1ccc(C(=O)NCC(=O)Nc2ccc(C)c(Cl)c2)cc1,nt,0.5,nt,nt,nt,nt,nt
